The source of these data is ChEMBL document CHEMBL4219033, “Anticancer activity profiling of parthenolide analogs generated via P450-mediated chemoenzymatic synthesis” (2018).

What all share (assay type): functional
The test system of one assay is SJSA-1. Kind of assay: Cytotoxicity against human SJSA1 cells assessed as cell viability at 10 uM after 24 hrs by MTT assay relative to control. The conditions noted are these: SJSA-1, 24 h, read-out: Activity. The method, boiled down:
(§1)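 Adherent lines in DMEM plus 10% FBS and penicillin-streptomycin, 37 °C, 5% CO2, lifted with Accutase. Seeded at 500–10,000 cells/well and rested 15 h. Compounds from 10 mM DMSO stocks dosed at 10 µM final, 1% DMSO final, n = 5, for 24 h. Medium then swapped for 1 mg/ml MTT in phenol-red-free medium for 3 h at 37 °C. Formazan dissolved in DMSO, OD read at 550 nm. Viability normalised to 1% DMSO vehicle control.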
For orientation: Tetrazolium dyes change colour on reduction, which living cells bring about.

The test system of a further assay is HeLa. Kind of assay: Cytotoxicity against human HeLa cells assessed as cell viability at 10 uM after 24 hrs by MTT assay relative to control. The conditions noted are these: read-out: Activity. A digest of the protocol:
as §1

In the next assay the test system is SK-MEL-2. As to the kind of experiment: Cytotoxicity against human SK-MEL-2 cells assessed as cell viability at 10 uM after 24 hrs by MTT assay relative to control. To be noted: SK-MEL-2, 24 h, read-out: Activity. A digest of the protocol:
as §1

In another assay the test system is MDA-MB-231. Kind of assay: Cytotoxicity against human MDA-MB-231 cells assessed as cell viability at 10 uM after 24 hrs by MTT assay relative to control. To be noted: MDA-MB-231, 24 h, read-out: Activity. A digest of the protocol: as §1
Assay [1] deals with Jurkat. Kind of assay: Cytotoxicity against human Jurkat cells assessed as cell viability at 10 uM after 24 hrs by MTT assay relative to control. To be noted: read-out: Activity. The method, boiled down:
(§2)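 Suspension lines grown in α-MEM plus 10% FBS and penicillin-streptomycin, 37 °C, 5% CO2. Seeded at 30,000 cells/well in phenol-red-free α-MEM and rested 15 h. Exposed to 10 µM, or 2 µM in the lower-dose repeat, at 1% DMSO final for 24 h. 5 mg/ml MTT added directly for 3 h at 37 °C. Plates spun, formazan dissolved in DMSO, OD read at 550 nm. Viability relative to vehicle.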

Assay [2] deals with JeKo-1. As to the kind of experiment: Cytotoxicity against human JeKo1 cells assessed as cell viability at 10 uM after 24 hrs by MTT assay relative to control. The conditions noted are these: JeKo-1, 24 h, read-out: Activity. A digest of the protocol: as §2
For assay [3], the system named is JeKo-1. Kind of assay: Cytotoxicity against human JeKo1 cells assessed as cell viability at 2 uM after 24 hrs by MTT assay relative to control. To be noted: JeKo-1, 24 h, read-out: Activity. A digest of the protocol: as §2
Assay [4] concerns Jurkat. Kind of assay: Cytotoxicity against human Jurkat cells assessed as cell viability at 2 uM after 24 hrs by MTT assay relative to control. To be noted: read-out: Activity. A digest of the protocol: as §2
The test system of the next assay is A549. As to the kind of experiment: Cytotoxicity against human A549 cells assessed as cell viability at 10 uM after 24 hrs by MTT assay relative to control. The conditions noted are these: A549, 24 h, read-out: Activity. A digest of the protocol:
as §1

Another assay deals with PC-3. Kind of assay: Cytotoxicity against human PC3 cells assessed as cell viability at 10 uM after 24 hrs by MTT assay relative to control. To be noted: PC-3, 24 h, read-out: Activity. The method, boiled down:
as §1

The next assay relates to SK-N-MC. Kind of assay: Cytotoxicity against human SK-N-MC cells assessed as cell viability at 10 uM after 24 hrs by MTT assay relative to control. The conditions noted are these: read-out: Activity. A digest of the protocol: as §1
In another assay the test system is HCT-116. Kind of assay: Cytotoxicity against human HCT116 cells assessed as cell viability at 10 uM after 24 hrs by MTT assay relative to control. To be noted: HCT-116, 24 h, read-out: Activity. The method, boiled down: as §1

For `C=C1C(=O)O[C@@H]2[C@H]3O[C@]3(C)CC/C=C(/C)[C@@H](OC(=O)c3ccc4ccccc4c3)C[C@@H]12`, the viability at 10 µM with SJSA-1 is 100%; in the assay on HeLa, 88.8%; in the assay with SK-MEL-2, 98.7%; with MDA-MB-231, 100%; with Jurkat [1], 86.1%; in the assay on JeKo-1 [2] it was 71.9%. For the same molecule, the viability at 10 µM with A549 was 95.8%; in the assay on PC-3, 83.4%; with SK-N-MC, 96.8%; in the assay with HCT-116 it was 100%. Also, the figures for the viability at 2 µM with JeKo-1 [3] and with Jurkat [4] were 97% and 83.4%, respectively.
Regarding `C=C1C(=O)O[C@@H]2[C@H]3O[C@]3(C)CC/C=C(/C)[C@@H](OC(C(=O)OCC)c3ccccc3)C[C@@H]12` (some centres undefined), the viability at 10 µM is 100% in the assay on SJSA-1; 77.5% with HeLa; 72.5% with SK-MEL-2; 90% in the assay on MDA-MB-231; 0% in the assay with Jurkat [1]; -2.9% in the assay on JeKo-1 [2]. Moreover, the viability at 10 µM in the assay with A549 amounted to 60.7%; with PC-3, 78.9%; with SK-N-MC, 100%; with HCT-116 it was 46.2%. Also, the viability at 2 µM came to 76.6% with JeKo-1 [3] and 85.9% with Jurkat [4].
Regarding `C=C1C(=O)O[C@@H]2[C@H]3O[C@]3(C)CC/C=C(/C)[C@@H](OC(C(=O)OCc3ccccc3)c3ccccc3)C[C@@H]12` (some centres undefined), the viability at 10 µM was 103% with SJSA-1; 79% in the assay with HeLa; 66.3% with SK-MEL-2; 101% in the assay on MDA-MB-231; 0.6% in the assay with Jurkat [1]; -1.3% in the assay on JeKo-1 [2]. Besides, the viability at 10 µM with A549 came to 69.8%; with PC-3, 91.9%; in the assay on SK-N-MC, 84.1%; in the assay on HCT-116 it was 63.7%. Also, the viability at 2 µM worked out at 89.4% in the assay with JeKo-1 [3] and 82% with Jurkat [4].
Take `C=C1C(=O)O[C@@H]2[C@H]3O[C@]3(C)CC/C=C(\C)[C@@H](OC(=O)c3ccc(C(F)(F)F)cc3)C[C@@H]12`: the viability at 10 µM came out at 58.2% in the assay on SJSA-1; 68% in the assay on HeLa; 88.1% with SK-MEL-2; 69% with MDA-MB-231; 93.2% in the assay on Jurkat [1]; 23.3% in the assay with JeKo-1 [2]. The viability at 10 µM with A549 came out at 90.4%; with PC-3 it was 47.6%; in the assay on SK-N-MC, 67.4%; in the assay on HCT-116, 40%. The viability at 2 µM turned out to be 93.6% with JeKo-1 [3] and 78.9% in the assay on Jurkat [4].
As for `C=C1C(=O)O[C@@H]2[C@H]3O[C@]3(C)CC/C=C(/COC(=O)c3cc(-c4ccc(Cl)cc4)on3)CC[C@@H]12`, the viability at 10 µM amounted to 100% with SJSA-1; 88.4% in the assay with HeLa; 98.6% in the assay on SK-MEL-2; 100% in the assay on MDA-MB-231; 47.1% in the assay on Jurkat [1]; 39.4% in the assay with JeKo-1 [2]. In addition, the viability at 10 µM in the assay on A549 is 102%; in the assay on PC-3, 95.2%; with SK-N-MC, 64.5%; with HCT-116, 103%. Moreover, the viability at 2 µM was found to be 90.6% with JeKo-1 [3] and 94% with Jurkat [4].
`C=C1C(=O)O[C@@H]2[C@H]3O[C@]3(C)CC/C=C(/C)[C@@H](OC(=O)Nc3cccc4ccccc34)C[C@@H]12`: the viability at 10 µM in the assay on SJSA-1 amounted to 100%; with HeLa, 88.8%; with SK-MEL-2 it was 98.7%; with MDA-MB-231 it was 100%; with Jurkat [1], 84%; in the assay on JeKo-1 [2], 75.7%. Moreover, the viability at 10 µM was found to be 95.8% in the assay on A549, 83.4% with PC-3, 96.8% in the assay with SK-N-MC and 100% with HCT-116. For the same molecule, the viability at 2 µM with JeKo-1 [3] amounted to 97.6%; with Jurkat [4], 93.3%.
In the case of `C=C1C(=O)O[C@@H]2[C@H]3O[C@]3(C)CC/C=C(/COC(C(=O)OCc3ccccc3)c3ccccc3)CC[C@@H]12` (some centres undefined), the viability at 10 µM in the assay on SJSA-1 came to 101%; with HeLa, 79.2%; with SK-MEL-2 it was 80.7%; in the assay on MDA-MB-231 it was 88.1%; in the assay on Jurkat [1], 1%; in the assay with JeKo-1 [2] it was 0.8%. Further, the viability at 10 µM in the assay on A549 came out at 81.5%; in the assay with PC-3, 85.2%; in the assay on SK-N-MC, 97.8%; in the assay with HCT-116 it was 45.8%. The viability at 2 µM with JeKo-1 [3] came to 98.7%; in the assay on Jurkat [4] it was 87.8%.
In the case of `C=C1C(=O)O[C@@H]2[C@H]3O[C@]3(C)CC/C=C(/COC(C(=O)OCC)c3ccccc3)CC[C@@H]12` (some centres undefined), the viability at 10 µM with SJSA-1 was 100%; with HeLa it was 85.1%; in the assay on SK-MEL-2, 81.2%; in the assay on MDA-MB-231 it was 98.8%; with Jurkat [1], 18.3%; in the assay on JeKo-1 [2], 16.5%. Also, the viability at 10 µM with A549 turned out to be 59.1%; in the assay on PC-3 it was 85.8%; with SK-N-MC, 98%; in the assay with HCT-116 it was 76.7%. The viability at 2 µM in the assay on JeKo-1 [3] is 88.6%; in the assay with Jurkat [4], 87.8%.
For `C=C1C(=O)O[C@@H]2[C@H]3O[C@]3(C)CC/C=C(/COC(=O)Nc3cccc4ccccc34)CC[C@@H]12`, the viability at 10 µM with SJSA-1 came out at 98.3%; with HeLa, 75%; with SK-MEL-2, 73.6%; with MDA-MB-231, 100%; in the assay with Jurkat [1] it was 89%; in the assay with JeKo-1 [2], 16.8%. For the same molecule, the viability at 10 µM with A549 turned out to be 84.5%; in the assay on PC-3 it was 81.9%; with SK-N-MC, 104%; in the assay with HCT-116, 100%. For the same molecule, the values for the viability at 2 µM with JeKo-1 [3] and in the assay with Jurkat [4] were 102% and 96%, respectively.
`C=C1C(=O)O[C@@H]2[C@H]3O[C@]3(C)CC/C=C(/COC(C(=O)OCC)c3ccc(C(F)(F)F)cc3)CC[C@@H]12` (some centres undefined): the viability at 10 µM in the assay on SJSA-1 is 100%; with HeLa, 89.6%; with SK-MEL-2 it was 89.8%; in the assay with MDA-MB-231, 96.3%; with Jurkat [1], 29.3%; in the assay with JeKo-1 [2], 26.4%. Further, the viability at 10 µM came to 74.8% in the assay on A549, 87.2% in the assay with PC-3, 96.9% in the assay on SK-N-MC and 77.5% in the assay with HCT-116. The viability at 2 µM with JeKo-1 [3] came to 89.3%; in the assay on Jurkat [4], 90.2%.
As for `C=C1C(=O)O[C@@H]2[C@H]3O[C@]3(C)CC/C=C(/C)[C@@H](OC(=O)Nc3ccccc3)C[C@@H]12`, the viability at 10 µM in the assay with SJSA-1 worked out at 96.6%; with HeLa, 69%; with SK-MEL-2, 69.4%; in the assay on MDA-MB-231, 100%; in the assay on Jurkat [1], 2.9%; in the assay with JeKo-1 [2], 2.6%. Further, the viability at 10 µM in the assay with A549 came out at 84.5%; in the assay on PC-3, 88.4%; in the assay on SK-N-MC, 91.9%; with HCT-116, 55.3%. Moreover, the figures for the viability at 2 µM in the assay with JeKo-1 [3] and in the assay on Jurkat [4] were 92.2% and 89.8%, respectively.
In the case of `C=C1C(=O)O[C@@H]2[C@H]3O[C@]3(C)CC/C=C(/COC(=O)Nc3ccccc3)CC[C@@H]12`, the viability at 10 µM in the assay on SJSA-1 was 100%; with HeLa, 74.2%; in the assay with SK-MEL-2, 80.5%; in the assay on MDA-MB-231, 97.1%; in the assay on Jurkat [1], 0%; with JeKo-1 [2], 16.6%. Further, the viability at 10 µM in the assay on A549 is 60.3%; in the assay with PC-3 it was 85.3%; with SK-N-MC it was 102%; in the assay on HCT-116, 45.9%. Besides, the viability at 2 µM in the assay with JeKo-1 [3] worked out at 100%; in the assay with Jurkat [4] it was 89.2%.
